Assay results published in ChEMBL document CHEMBL5653632, “PRMT5 inhibition disrupts splicing and stemness in glioblastoma” (Nat Commun, 2021).
Active and inactive are the calls of the source. The rule behind the calls is not given here.

What was measured:
[1] = Antiproliferative activity against human G800 cells incubated for 9 to 12 days by IncuCyte zoom live-cell imaging analysis; assay type: functional, cell-based
Outline: (§1)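 Adherent culture on poly-L-ornithine/laminin in serum-free NS-A medium with EGF and bFGF (10 ng/mL each) and heparin. Nine concentrations (3 nM–30 µM), three technical replicates per dose, DMSO control, medium and drug refreshed every 5 days, run until DMSO wells were confluent (9–20 days). Confluence was imaged live and normalized to DMSO. Curves were taken at the 95th percentile of time to DMSO confluence, and AAC was calculated.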

G411 [2] = test: Inhibition of colony formation in human G411 cells assessed as reduction in sphere forming capacity at 1 uM incubated for 14 days by limiting dilution assay; assay type: functional, cell-based; details: time 14.0 day
Outline: (§2)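 Each GSC line was seeded on non-adherent 96-well plates in 1:2 serial dilutions from 2000 to 4 cells per well, six replicates per dilution, in adherent-culture medium. Treatment was 1 µM, with SGC2096 and DMSO as controls, added on day 1 and replenished weekly. Wells were scored for spheres at 1 and 2 weeks, and sphere frequency was estimated by ELDA (single-hit model). n = 3.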

G583 [3] = test: Inhibition of colony formation in human G583 cells assessed as reduction in sphere forming capacity at 1 uM incubated for 14 days by limiting dilution assay; assay type: functional, cell-based; details: time 14.0 day; outline: as §2
G411 [4] = test: Induction of apoptosis in human G411 cells at 1 uM after 5 days by Annexin-V staining based IncuCyte live cell imaging analysis; assay type: functional; details: time 5.0 day
[5] = Antiproliferative activity against human HF6562 cells incubated for 9 to 12 days by IncuCyte zoom live-cell imaging analysis; assay type: functional, cell-based; outline: as §1
[6] = Antiproliferative activity against human G523 cells incubated for 9 to 12 days by IncuCyte zoom live-cell imaging analysis; assay type: functional, cell-based; outline: as §1
G583 [7] = test: Induction of senescence in human G583 cells at 1 uM after 5 days by SA-beta-galactosidase based assay; assay type: functional, cell-based; details: time 5.0 day
Outline: (§3)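 GSCs were treated at 1 µM for 5 days, with SGC2096 and DMSO as controls and n = 3. Cells were fixed in 4% paraformaldehyde for 5 min at RT, stained overnight with SA-β-gal solution, and counterstained with nuclear fast red. Blue cells were counted as a fraction of total cells.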

[8] = Antiproliferative activity against human G837 cells incubated for 9 to 12 days by IncuCyte zoom live-cell imaging analysis; assay type: functional, cell-based; outline: as §1
[9] = Antiproliferative activity against human HF7450 cells incubated for 9 to 12 days by IncuCyte zoom live-cell imaging analysis; assay type: functional, cell-based; outline: as §1
[10] = Antiproliferative activity against human G566 cells incubated for 9 to 12 days by IncuCyte zoom live-cell imaging analysis; assay type: functional, cell-based; outline: as §1
[11] = Antiproliferative activity against human G851 cells incubated for 9 to 12 days by IncuCyte zoom live-cell imaging analysis; assay type: functional, cell-based; outline: as §1
[12] = Antiproliferative activity against human BT147 cells incubated for 9 to 12 days by IncuCyte zoom live-cell imaging analysis; assay type: functional, cell-based
G411 [13] = test: Induction of senescence in human G411 cells at 1 uM after 5 days by SA-beta-galactosidase based assay; assay type: functional, cell-based; details: time 5.0 day; outline: as §3
G561 [14] = test: Antiproliferative activity against human G561 cells at 1 uM incubated for 9 to 12 days by IncuCyte zoom live-cell imaging analysis; assay type: functional, cell-based; details: time 9-12 day
Outline: (§4)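 Adherent GSCs were cultured in serum-free medium with EGF and bFGF on poly-L-ornithine/laminin and plated in triplicate in 96-well plates. They were treated at 1 µM, with 1 µM SGC2096 or 0.05% DMSO as controls, for 9–12 days or until DMSO wells were confluent. Medium with drug was refreshed every 5 days. IncuCyte confluence was imaged every 8 h and normalized to each well's initial confluence.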

[15] = Antiproliferative activity against human G895 cells incubated for 9 to 12 days by IncuCyte zoom live-cell imaging analysis; assay type: functional, cell-based; outline: as §1
[16] = target: Protein arginine N-methyltransferase 5 (Homo sapiens) (UniProt O14744); test: Inhibition of PRMT5 in human G411 cells assessed as reduction in SDMA level at 1 uM after 5 days by Western blot analysis; assay type: cell-based; details: time 5.0 day
Sequence of Protein arginine N-methyltransferase 5 (Homo sapiens) (O14744 whole entry): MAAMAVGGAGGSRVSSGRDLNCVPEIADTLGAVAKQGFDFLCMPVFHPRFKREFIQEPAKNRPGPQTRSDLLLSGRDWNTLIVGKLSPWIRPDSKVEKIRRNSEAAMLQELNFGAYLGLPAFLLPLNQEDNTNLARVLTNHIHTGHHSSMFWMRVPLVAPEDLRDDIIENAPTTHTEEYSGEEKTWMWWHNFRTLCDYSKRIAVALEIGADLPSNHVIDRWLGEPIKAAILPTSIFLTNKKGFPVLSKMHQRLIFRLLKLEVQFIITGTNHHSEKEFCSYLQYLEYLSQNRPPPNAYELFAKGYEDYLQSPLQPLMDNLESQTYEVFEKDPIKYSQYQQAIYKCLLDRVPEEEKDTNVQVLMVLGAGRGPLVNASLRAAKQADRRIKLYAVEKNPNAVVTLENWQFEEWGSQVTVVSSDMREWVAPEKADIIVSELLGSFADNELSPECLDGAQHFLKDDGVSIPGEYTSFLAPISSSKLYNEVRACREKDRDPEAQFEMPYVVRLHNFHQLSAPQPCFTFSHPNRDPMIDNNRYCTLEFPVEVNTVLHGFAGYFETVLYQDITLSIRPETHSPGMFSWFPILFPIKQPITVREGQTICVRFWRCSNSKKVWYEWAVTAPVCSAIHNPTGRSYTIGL
Outline: (§5)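 Symmetric dimethylarginine on SmB/B' was measured by western blot with IRDye secondary antibodies and infrared imaging.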

G411 [17] = test: Antiproliferative activity against human G411 cells at 1 uM incubated for 9 to 12 days by IncuCyte zoom live-cell imaging analysis; assay type: functional, cell-based; details: time 9-12 day; outline: as §4
[18] = Antiproliferative activity against human G799 cells incubated for 9 to 12 days by IncuCyte zoom live-cell imaging analysis; assay type: functional, cell-based; outline: as §1
G583 [19] = test: Induction of apoptosis in human G583 cells at 1 uM after 5 days by Annexin-V staining based IncuCyte live cell imaging analysis; assay type: functional; details: time 5.0 day
[20] = target: Protein arginine N-methyltransferase 5 (Homo sapiens) (UniProt O14744); test: Inhibition of PRMT5 in human G549 cells assessed as reduction in SDMA level at 1 uM after 7 days by Western blot analysis; assay type: cell-based; details: time 7.0 day
[21] = Antiproliferative activity against human G561 cells incubated for 9 to 12 days by IncuCyte zoom live-cell imaging analysis; assay type: functional, cell-based; outline: as §1
[22] = Antiproliferative activity against human BT069 cells incubated for 9 to 12 days by IncuCyte zoom live-cell imaging analysis; assay type: functional, cell-based
[23] = target: Protein arginine N-methyltransferase 5 (Homo sapiens) (UniProt O14744); test: Inhibition of PRMT5 in human G729 cells assessed as reduction in SDMA level at 1 uM after 7 days by Western blot analysis; assay type: cell-based; details: time 7.0 day
G729 = test: Induction of apoptosis in human G729 cells at 1 uM after 5 days by Annexin-V staining based IncuCyte live cell imaging analysis; assay type: functional; details: time 5.0 day
G411 [24] = test: Antiproliferative activity against human G411 cells incubated for 9 to 12 days by IncuCyte zoom live-cell imaging analysis; assay type: functional, cell-based; outline: as §1
G583 [25] = test: Antiproliferative activity against human G583 cells at 1 uM incubated for 9 to 12 days by IncuCyte zoom live-cell imaging analysis; assay type: functional, cell-based; details: time 9-12 day; outline: as §4
[26] = Antiproliferative activity against human G702 cells incubated for 9 to 12 days by IncuCyte zoom live-cell imaging analysis; assay type: functional, cell-based; outline: as §1
[27] = target: Protein arginine N-methyltransferase 5 (Homo sapiens) (UniProt O14744); test: Inhibition of PRMT5 in human G583 cells assessed as reduction in SDMA level at 1 uM after 5 days by Western blot analysis; assay type: cell-based; details: time 5.0 day; outline: as §5
[28] = Antiproliferative activity against human G626 cells incubated for 9 to 12 days by IncuCyte zoom live-cell imaging analysis; assay type: functional, cell-based; outline: as §1
G561 [29] = test: Inhibition of colony formation in human G561 cells assessed as reduction in sphere forming capacity at 1 uM incubated for 14 days by limiting dilution assay; assay type: functional, cell-based; details: time 14.0 day; outline: as §2
[30] = target: Protein arginine N-methyltransferase 5 (Homo sapiens) (UniProt O14744); test: Inhibition of PRMT5 in human G797 cells assessed as reduction in SDMA level at 1 uM after 7 days by Western blot analysis; assay type: cell-based; details: time 7.0 day
[31] = Antiproliferative activity against human BT143 cells incubated for 9 to 12 days by IncuCyte zoom live-cell imaging analysis; assay type: functional, cell-based
[32] = Antiproliferative activity against human HF5205 cells incubated for 9 to 12 days by IncuCyte zoom live-cell imaging analysis; assay type: functional, cell-based; outline: as §1
[33] = target: Protein arginine N-methyltransferase 5 (Homo sapiens) (UniProt O14744); test: Inhibition of PRMT5 in HFNS cells assessed as reduction in SDMA level at 1 uM after 5 days by Western blot analysis; assay type: cell-based; details: time 5.0 day
[34] = target: Protein arginine N-methyltransferase 5 (Homo sapiens) (UniProt O14744); test: Inhibition of PRMT5 in human G561 cells assessed as reduction in SDMA level at 1 uM after 5 days by Western blot analysis; assay type: cell-based; details: time 5.0 day; outline: as §5
[35] = Antiproliferative activity against human G861 cells incubated for 9 to 12 days by IncuCyte zoom live-cell imaging analysis; assay type: functional, cell-based; outline: as §1
[36] = Antiproliferative activity against human G477 cells incubated for 9 to 12 days by IncuCyte zoom live-cell imaging analysis; assay type: functional, cell-based; outline: as §1
[37] = Antiproliferative activity against human G564 cells incubated for 9 to 12 days by IncuCyte zoom live-cell imaging analysis; assay type: functional, cell-based; outline: as §1

| SMILES | IC50 [1] [nM] | inhibition (G411 [2]) | inhibition (G583 [3]) | Activity (G411 [4]) | EC50 [5] [nM] | IC50 [6] [nM] | Activity (G583 [7]) | IC50 [8] [nM] | EC50 [9] [nM] | IC50 [10] [nM] | IC50 [11] [nM] | IC50 [12] [nM] | Activity (G411 [13]) | Activity (G561 [14]) | IC50 [15] [nM] | inhibition [16] | Activity (G411 [17]) | IC50 [18] [nM] | Activity (G583 [19]) | inhibition [20] | further results |
| --- | --- | --- | --- | --- | --- | --- | --- | --- | --- | --- | --- | --- | --- | --- | --- | --- | --- | --- | --- | --- | --- |
| O=C(NC[C@H](O)CN1CCc2ccccc2C1)c1ccnc(NC2CCC2)c1 | 16400 | Active | Active | Active | 63 | 830 | Active | 5010 | 155 | 2050 | 570 | 170 | Active | Active | 640 | Active | Active | 680 | Active | Active | EC50 [21]: 1000 nM; IC50 [22]: 690 nM; inhibition [23]: Active; Activity (G729): Active; EC50 (G411 [24]): 100 nM; Activity (G583 [25]): Active; IC50 [26]: 1620 nM; inhibition [27]: Active; EC50 [28]: 480 nM; inhibition (G561 [29]): Active; inhibition [30]: Active; IC50 [31]: 600 nM; EC50 [32]: 7 nM; inhibition [33]: Active; inhibition [34]: Active; IC50 [35]: 1280 nM; EC50 [36]: 3180 nM; IC50 [37]: 230 nM |
| Nc1ncnc2c1ccn2[C@@H]1O[C@H]([C@H](O)c2ccccc2)[C@@H](O)[C@H]1O | 120 | Active | Active | Active | 0.66 | 10 | Active | 40 | 3 | 30 | 10 | 10 | Active | Active | 100 | Active | Active | 20 | Active | Active | EC50 [21]: 10 nM; IC50 [22]: 30 nM; inhibition [23]: Active; Activity (G729): Active; EC50 (G411 [24]): 19 nM; Activity (G583 [25]): Active; IC50 [26]: 20 nM; inhibition [27]: Active; EC50 [28]: 10 nM; inhibition (G561 [29]): Active; inhibition [30]: Active; IC50 [31]: 160 nM; EC50 [32]: 9 nM; inhibition [33]: Active; inhibition [34]: Active; IC50 [35]: 40 nM; EC50 [36]: 40 nM; IC50 [37]: 30 nM |
